Laboratory results taken from paper PMC5599375 (Journal of medicinal chemistry, 2017).
In brackets after ≈: the same amount, converted by molar mass. Entries after “also recorded” stand apart in the source; their conditions may differ. Read-outs that look alike come from different tables or passages of the source.

Legend:
NDM-1 [1] = biological target: T1, NDM-1 (Klebsiella pneumoniae, UniProt C7C422); test: NDM-1 IC50, fluorescent fluorocillin assay; assay type: biochemical
MMP-2 = biological target: T2, MMP-2 (Homo sapiens, UniProt P08253); test: MMP-2 inhibition, OmniMMP fluorogenic substrate; assay type: biochemical; settings: at 10 μM
T2 sequence (P08253 110-660): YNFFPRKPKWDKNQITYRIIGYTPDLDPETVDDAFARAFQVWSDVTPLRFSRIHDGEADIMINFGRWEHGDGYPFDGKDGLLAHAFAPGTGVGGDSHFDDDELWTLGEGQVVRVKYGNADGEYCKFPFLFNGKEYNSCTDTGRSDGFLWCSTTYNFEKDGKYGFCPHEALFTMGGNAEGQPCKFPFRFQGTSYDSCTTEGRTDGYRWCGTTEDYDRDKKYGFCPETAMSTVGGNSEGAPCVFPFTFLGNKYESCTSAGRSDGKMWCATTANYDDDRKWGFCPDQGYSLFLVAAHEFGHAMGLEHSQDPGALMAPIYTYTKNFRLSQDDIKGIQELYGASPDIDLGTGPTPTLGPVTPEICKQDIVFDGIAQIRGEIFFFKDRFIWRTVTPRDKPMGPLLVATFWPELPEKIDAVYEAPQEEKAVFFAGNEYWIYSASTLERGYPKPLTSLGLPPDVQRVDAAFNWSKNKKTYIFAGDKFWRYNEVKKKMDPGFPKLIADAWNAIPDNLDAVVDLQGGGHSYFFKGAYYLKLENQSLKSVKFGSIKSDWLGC
Procedure, shortened: (§1)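 Human recombinant MMP-2 (1.16 U/well) or MMP-12 (0.007 U/well) was preincubated with test compound (1 mM–5 μM range) for 30 min at 37 °C in 50 mM HEPES, 10 mM CaCl2, 0.05% Brij-35, pH 7.5. The reaction was started with 4 μM OmniMMP substrate (Mca-Pro-Leu-Gly-Leu-Dpa-Ala-Arg-NH2), and the fluorescence increase was monitored over 20 min (ex 320/em 400 nm). No-inhibitor wells were set to 100% and 200 μM NSA to 0%; run in triplicate.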

MMP-12 = MMP-12 (Homo sapiens, UniProt P39900); test: MMP-12 inhibition, OmniMMP fluorogenic substrate; assay type: biochemical; settings: at 10 μM
Sequence of MMP-12 (P39900 106-470): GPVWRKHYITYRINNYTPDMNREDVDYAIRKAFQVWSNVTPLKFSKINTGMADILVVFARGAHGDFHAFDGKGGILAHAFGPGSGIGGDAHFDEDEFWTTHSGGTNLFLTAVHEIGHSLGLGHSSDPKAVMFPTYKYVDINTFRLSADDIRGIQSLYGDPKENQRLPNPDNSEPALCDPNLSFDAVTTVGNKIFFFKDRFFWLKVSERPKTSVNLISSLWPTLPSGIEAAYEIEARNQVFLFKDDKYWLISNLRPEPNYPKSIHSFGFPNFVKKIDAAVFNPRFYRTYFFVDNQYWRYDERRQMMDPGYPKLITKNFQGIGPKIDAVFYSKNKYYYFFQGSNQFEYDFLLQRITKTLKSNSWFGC
Procedure, shortened: as §1

HDAC-1 = HDAC-1 (Homo sapiens, UniProt Q13547); test: HDAC-1 inhibition, fluorescence assay; assay type: biochemical; settings: at 10 μM
Sequence of HDAC-1 (Q13547 whole entry): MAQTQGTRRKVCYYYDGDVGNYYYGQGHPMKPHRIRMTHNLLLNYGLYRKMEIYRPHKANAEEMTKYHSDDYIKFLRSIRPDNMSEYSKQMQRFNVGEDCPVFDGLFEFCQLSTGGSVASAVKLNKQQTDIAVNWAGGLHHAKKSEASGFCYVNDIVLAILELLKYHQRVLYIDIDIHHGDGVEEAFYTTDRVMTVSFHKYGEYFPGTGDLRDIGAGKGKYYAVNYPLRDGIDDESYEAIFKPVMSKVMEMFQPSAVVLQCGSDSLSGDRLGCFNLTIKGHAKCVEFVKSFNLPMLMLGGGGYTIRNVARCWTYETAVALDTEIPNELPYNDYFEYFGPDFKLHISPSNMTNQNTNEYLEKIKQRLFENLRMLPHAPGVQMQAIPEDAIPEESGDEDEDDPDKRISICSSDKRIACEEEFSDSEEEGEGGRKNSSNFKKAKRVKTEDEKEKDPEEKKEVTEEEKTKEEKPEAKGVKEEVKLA
Procedure, shortened: (§2)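 After 5 min preincubation, 20 μM HDAC substrate 3 was added for 30 min at 37 °C, then developer for 15 min at room temperature. Fluorescence ex 360/em 460 nm was read. No-inhibitor wells were set to 100% and 200 μM SAHA to 0%; run in triplicate.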

HDAC-6 = biological target: T3, HDAC-6 (Homo sapiens, UniProt Q9UBN7); test: HDAC-6 inhibition, fluorescence assay; assay type: biochemical; settings: at 10 μM
T3 sequence (Q9UBN7 1-1215): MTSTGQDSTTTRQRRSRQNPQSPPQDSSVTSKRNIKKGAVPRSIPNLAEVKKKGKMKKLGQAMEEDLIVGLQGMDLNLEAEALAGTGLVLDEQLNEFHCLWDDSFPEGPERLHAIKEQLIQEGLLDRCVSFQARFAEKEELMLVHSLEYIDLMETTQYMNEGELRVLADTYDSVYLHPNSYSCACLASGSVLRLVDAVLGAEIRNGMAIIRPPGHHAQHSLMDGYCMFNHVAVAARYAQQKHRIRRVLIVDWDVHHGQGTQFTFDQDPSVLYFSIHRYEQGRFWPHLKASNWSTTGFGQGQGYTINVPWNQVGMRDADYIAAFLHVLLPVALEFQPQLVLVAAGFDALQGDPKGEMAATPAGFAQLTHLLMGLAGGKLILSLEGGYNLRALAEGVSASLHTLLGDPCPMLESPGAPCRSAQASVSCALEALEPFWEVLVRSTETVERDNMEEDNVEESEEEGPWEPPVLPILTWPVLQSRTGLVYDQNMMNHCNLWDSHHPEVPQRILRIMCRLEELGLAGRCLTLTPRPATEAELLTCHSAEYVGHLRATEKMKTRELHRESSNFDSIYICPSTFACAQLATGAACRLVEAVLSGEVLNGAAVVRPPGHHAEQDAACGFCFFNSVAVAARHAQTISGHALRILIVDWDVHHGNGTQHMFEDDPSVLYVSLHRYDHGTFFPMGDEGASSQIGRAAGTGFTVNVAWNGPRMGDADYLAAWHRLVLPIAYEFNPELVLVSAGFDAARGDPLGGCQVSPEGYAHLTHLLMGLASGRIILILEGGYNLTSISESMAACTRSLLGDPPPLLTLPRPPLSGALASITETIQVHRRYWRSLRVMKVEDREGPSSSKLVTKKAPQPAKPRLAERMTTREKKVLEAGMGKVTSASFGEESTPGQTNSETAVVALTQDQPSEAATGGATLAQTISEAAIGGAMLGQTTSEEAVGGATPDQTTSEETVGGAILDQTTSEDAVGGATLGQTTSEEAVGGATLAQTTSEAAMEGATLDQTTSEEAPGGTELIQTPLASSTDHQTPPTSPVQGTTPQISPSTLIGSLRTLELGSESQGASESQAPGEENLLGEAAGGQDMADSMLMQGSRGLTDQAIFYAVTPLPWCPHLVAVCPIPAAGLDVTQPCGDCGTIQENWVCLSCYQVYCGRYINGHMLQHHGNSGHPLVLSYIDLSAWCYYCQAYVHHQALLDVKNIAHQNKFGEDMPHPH
Procedure, shortened: as §2

[2] = biological target: Human carbonic anhydrase II (Homo sapiens, UniProt P00918); test: hCAII inhibition, p-nitrophenyl acetate assay; assay type: biochemical
Procedure, shortened: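 Esterase activity was started with 500 μM p-nitrophenyl acetate and followed at 405 nm for 15 min. No-inhibitor wells were set to 100% and 50 μM benzene sulfonamide to 0%; run in triplicate.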

[3] = system: Zn(II)-dependent metalloenzymes (HDACs, MMPs, CAs); test: Panel of Zn; assay type: biochemical; settings: 50 – 100 μM; data not shown
NDM-1 [4] = biological target: T1, NDM-1; test: NDM-1 IC50 variation with exogenous Zn; assay type: biochemical; settings: Figure S3
NDM-1 [5] = biological target: T1, NDM-1; settings: for Zn(II) content of NDM-1 after incubation and dialysis: NDM-1 8 μM, 50 mM HEPES pH 7.5
NDM-1 [6] = biological target: T1, NDM-1; assay type: binding; settings: 2 μM NDM-1, up to 32 μM compound
[7] = system: E. coli and K. pneumoniae clinical isolates expressing blaNDM-1; test: organism not typed; assay type: cell-based
HEK293 cells = test: Cytotoxicity assay; assay type: cell-based, human; settings: concentrations relevant to the MIC studies; 4 and 24 h
[8] = Control titration of L-tryptophan fluorescence; settings: 2 μM L-tryptophan
[9] = system: clinical E. coli isolates expressing blaNDM-1; test: microbe, parasite or virus in culture; assay type: cell-based; settings: Escherichia coli
[10] = system: clinical K. pneumoniae isolates expressing blaNDM-1; test: microbe, parasite or virus in culture; assay type: cell-based; settings: Klebsiella pneumoniae

T1 sequence (C7C422 29-270 limits assumed): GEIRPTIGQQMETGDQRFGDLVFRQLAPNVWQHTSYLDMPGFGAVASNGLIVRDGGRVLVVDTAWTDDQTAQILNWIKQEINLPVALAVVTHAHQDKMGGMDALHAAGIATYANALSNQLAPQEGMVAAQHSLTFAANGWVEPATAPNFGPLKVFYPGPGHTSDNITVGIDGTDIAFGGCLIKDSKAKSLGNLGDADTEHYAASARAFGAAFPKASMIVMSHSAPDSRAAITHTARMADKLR

## Nc1cccc(-c2cc(C(=O)O)nc(C(=O)O)c2)c1 [Compound 36, 4-(3-Aminophenyl)pyridine-2,6-dicarboxylic acid]
NDM-1 [1]
  ligand efficiency: 0.5 kcal/mol/non-H atom
NDM-1 [1]; fluorescent assay
  fold improvement in inhibition compared to DPA: 4 fold
MMP-2
  Percent inhibition of MMP-2: some inhibition
MMP-12
  Percent inhibition of MMP-12: some inhibition
HDAC-1
  Percent inhibition of HDAC-1: did not show inhibition; also recorded: No inhibition
HDAC-6
  Percent inhibition of HDAC-6: did not show inhibition; also recorded: No inhibition
[2]
  selectivity for NDM-1 over human CAII: at least 500 fold
[2]; at 10 μM
  Percent inhibition of hCAII: did not show inhibition; also recorded: No inhibition
[3]
  inhibition of Zn(II) metalloenzymes at higher concentrations: < 50%
NDM-1 [4]
  effect of exogenous Zn(II) in the assay buffer on NDM-1 inhibition: little impact on the IC50 value
NDM-1 [5]
  Zn(II) content of NDM-1 after incubation and dialysis: no significant removal of Zn(II)
NDM-1 [5]; ~24 μM compound
  Zn(II) removed from NDM-1: 10–20%
NDM-1 [6]
  quenching of intrinsic tryptophan fluorescence of NDM-1: 50–60%
[7]; 36 alone (100 mg/L), all E. coli and K. pneumoniae strains
  effect on bacterial growth of compound alone: no effect on growth
HEK293 cells
  toxicity to HEK293 cells (growth, morphology, viability): not adversely effected; also recorded: did not exhibit cytotoxicity; also recorded: no toxicity was observed

## O=C(O)c1cccc(C(=O)O)n1 [DPA, 2,6-dipicolinic acid]
NDM-1 [4]
  effect of exogenous Zn(II) in the assay buffer on NDM-1 inhibition: diminishes the inhibition activity
NDM-1 [5]
  Zn(II) content of NDM-1 after incubation and dialysis: significant loss in Zn(II) content

## O=C(O)CN(CCN(CC(=O)O)CC(=O)O)CC(=O)O [EDTA, ethylenediaminetetraacetic acid]
[8]
  reduction of fluorescence emission of L-tryptophan: no change

## C[C@@H](O)[C@H]1C(=O)N2C(C(=O)O)=C(SCCN=CN)C[C@H]12 [Imipenem, imipenem]
[9]; read-out: MIC, imipenem, E. coli isolate Ah8.71
  MIC: 16 µg/mL (≈ 53.4 µM)
[9]; read-out: MIC, imipenem, E. coli isolate Ah8.73
  MIC: 16 µg/mL (≈ 53.4 µM)
[9]; read-out: MIC, imipenem, E. coli isolate Ah8.75
  MIC: 16 µg/mL (≈ 53.4 µM)
[9]; read-out: MIC, imipenem, E. coli isolate Ch8.68
  MIC: 16 µg/mL (≈ 53.4 µM)
[9]; read-out: MIC, imipenem, E. coli isolate Ch8.69
  MIC: 4 µg/mL (≈ 13.4 µM)
[9]; read-out: MIC, imipenem, E. coli isolate Ch8.70
  MIC: 16 µg/mL (≈ 53.4 µM)
[9]; read-out: MIC, imipenem, E. coli isolate Ch8.72
  MIC: 16 µg/mL (≈ 53.4 µM)
[10]; read-out: MIC, imipenem, K. pneumoniae isolate Cm1.62
  MIC: 16 µg/mL (≈ 53.4 µM)
[10]; read-out: MIC, imipenem, K. pneumoniae isolate Cm1.63
  MIC: 8 µg/mL (≈ 26.7 µM)
[10]; read-out: MIC, imipenem, K. pneumoniae isolate Pd1.48
  MIC: 8 µg/mL (≈ 26.7 µM)
[10]; read-out: MIC, imipenem, K. pneumoniae isolate Pd1.49
  MIC: 4 µg/mL (≈ 13.4 µM)
[10]; read-out: MIC, imipenem, K. pneumoniae isolate Pd1.50
  MIC: 8 µg/mL (≈ 26.7 µM)
[10]; read-out: MIC, imipenem, K. pneumoniae isolate Pd1.53
  MIC: 8 µg/mL (≈ 26.7 µM)
[10]; read-out: MIC, imipenem, K. pneumoniae isolate Pd1.54
  MIC: 8 µg/mL (≈ 26.7 µM)
[10]; read-out: MIC, imipenem, K. pneumoniae isolate Pd1.55
  MIC: 8 µg/mL (≈ 26.7 µM)
[7]; read-out: MICs of imipenem alone
  MIC: 4 to 16 µg/mL (≈ 13.4 to 53.4 µM)

## C[C@H](CS)C(=O)N1CCC[C@H]1C(=O)O [L-Captopril]
NDM-1 [5]
  Zn(II) content of NDM-1 after incubation and dialysis: did not change
[8]
  reduction of fluorescence emission of L-tryptophan: no change
